# In ChEMBL document CHEMBL2321849, “Discovery and structure-activity relationships of small molecules that block the human immunoglobulin G-human neonatal Fc receptor (hIgG-hFcRn) protein-protein interaction” (Bioorg Med Chem Lett, 2013):
# Experiment: Inhibition of human IgG-FcRn interaction by competition ELISA
# Outline: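 Competition ELISA: test compounds at various concentrations mixed with 3 nM human IgG, then incubated on plates coated with soluble human FcRn. Inhibition of hIgG binding to shFcRn measured; IC50 reported in µM.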
row,Compound,IC50
1,N#CC(C(=O)NCc1ccc(OCCN2CCOCC2)cc1)c1nc2ccccc2nc1N1CCCCCC1 (stereo not given),> 500 µM
2,COc1ccccc1CNC(=O)C(C#N)c1nc2ccccc2nc1N1CCCCCC1 (stereo not given),150 µM
3,N#CC(C(=O)NCC1CCCCC1)c1nc2ccccc2nc1N1CCCCCC1 (stereo not given),> 500 µM
4,COCCCNC(=O)C(C#N)c1nc2ccccc2nc1N1CCCCCC1 (stereo not given),> 150 µM
5,COCCNC(=O)C(C#N)c1nc2ccccc2nc1N1CCCCCC1 (stereo not given),120 µM
6,COc1cccc(CNC(=O)C(C#N)c2nc3cc(Cl)c(Cl)cc3nc2N2CCCCCC2)c1 (stereo not given),30 µM
7,COc1ccc([C@@H](C)NC(=O)C(C#N)c2nc3ccccc3nc2N2CCCCCC2)cc1 (stereo not given in full),40 µM
8,CCCCNC(=O)C(C#N)c1nc2ccccc2nc1N1CCCCCC1 (stereo not given),> 500 µM
9,COc1cccc(CNC(=O)C(C#N)c2nc3ccc(C(=O)NCCCN(C)C)cc3nc2N2CCCCCC2)c1 (stereo not given),400 µM
10,COc1cccc(CNC(=O)C(C#N)c2nc3ccccc3nc2NC2CC3CCC2C3)c1 (stereo not given),> 500 µM
11,N#CC(C(=O)NCc1ccco1)c1nc2ccccc2nc1N1CCCCCC1 (stereo not given),> 1000 µM
12,N#CC(C(=O)NCc1cccc(-c2nccs2)c1)c1nc2ccccc2nc1N1CCCCCC1 (stereo not given),40 µM
13,COc1cccc(CNC(=O)C(C#N)c2nc3ccccc3nc2Sc2ccccc2)c1 (stereo not given),> 500 µM
14,N#CC(C(=O)NCCc1ccc(N)cc1)c1nc2ccccc2nc1N1CCCCCC1 (stereo not given),> 500 µM
15,N#CC(C(=O)NCc1ccc(O)cc1)c1nc2ccccc2nc1N1CCCCCC1 (stereo not given),> 500 µM
16,COc1cccc(CNC(=O)C(C#N)c2nc3ccccc3nc2NC2CCCCCC2)c1 (stereo not given),> 500 µM

row,Compound,IC50
1,COc1cccc(CNC(=O)C(C#N)c2nc3ccc(C(=O)Nc4ccccc4)cc3nc2N2CCCCCC2)c1 (stereo not given),> 500 µM
2,COc1cccc(CNC(=O)C(C#N)c2nc3ccccc3nc2Nc2ccccc2)c1 (stereo not given),> 500 µM
3,N#CC(C(=O)NCc1ccccn1)c1nc2ccccc2nc1N1CCCCCC1 (stereo not given),> 1000 µM
4,COc1ccc(C(CN2CCOCC2)NC(=O)C(C#N)c2nc3ccccc3nc2N2CCCCCC2)cc1 (stereo not given),2 µM
5,N#CC(C(=O)NCc1cccs1)c1nc2ccccc2nc1N1CCCCCC1 (stereo not given),> 1000 µM
6,COc1cccc(CNC(=O)C(C#N)c2nc3ccccc3nc2NCc2ccccc2)c1 (stereo not given),> 500 µM
7,COc1cccc(CNC(=O)C(C#N)c2nc3ccc(C(=O)NCCc4cccnc4)cc3nc2N2CCCCCC2)c1 (stereo not given),> 500 µM
8,COc1ccc([C@H](C)NC(=O)C(C#N)c2nc3ccccc3nc2N2CCCCCC2)cc1 (stereo not given in full),40 µM
9,N#CC(C(=O)NCc1ccccc1)c1nc2ccccc2nc1N1CCCCCC1 (stereo not given),> 500 µM
10,C=CCCNC(=O)C(C#N)c1nc2ccccc2nc1N1CCCCCC1 (stereo not given),> 250 µM
11,COc1cccc(CNC(=O)C(C#N)c2nc3ccc(C(=O)NCc4cccnc4)cc3nc2N2CCCCCC2)c1 (stereo not given),> 500 µM
12,CN(C)c1ccc(CNC(=O)C(C#N)c2nc3ccccc3nc2N2CCCCCC2)cc1 (stereo not given),> 500 µM
13,COc1ccc(CCNC(=O)C(C#N)c2nc3ccccc3nc2N2CCCCCC2)cc1 (stereo not given),120 µM
14,N#CC(C(=O)NCc1cccnc1)c1nc2ccccc2nc1N1CCCCCC1 (stereo not given),> 1000 µM
15,N#Cc1ccc(CNC(=O)C(C#N)c2nc3ccccc3nc2N2CCCCCC2)cc1 (stereo not given),40 µM

# Other lines, results leading:
row,IC50,Compound
1,> 500 µM,COc1cccc(CNC(=O)C(C#N)c2nc3ccccc3nc2N2CCCNCC2)c1 (stereo not given)
2,80 µM,N#CC(C(=O)NCc1cccc(OC(F)(F)F)c1)c1nc2ccccc2nc1N1CCCCCC1 (stereo not given)
3,200 µM,Cc1cncc(Oc2cccc(CNC(=O)C(C#N)c3nc4ccccc4nc3N3CCCCCC3)c2)n1 (stereo not given)
4,> 500 µM,COc1cccc(CNC(=O)C(C#N)c2nc3ccccc3nc2N2CCCN(C)CC2)c1 (stereo not given)
5,> 500 µM,COc1cccc(CNC(=O)C(C#N)c2nc3ccccc3nc2N2CCCCC2)c1 (stereo not given)
6,100 µM,N#CC(C(=O)NCc1cccc(Cl)c1)c1nc2ccccc2nc1N1CCCCCC1 (stereo not given)
7,> 500 µM,COc1cccc(CNC(=O)C(C#N)c2nc3ccccc3nc2N2CCN(C)CC2)c1 (stereo not given)
8,> 500 µM,COc1cccc(CNC(=O)C(C#N)c2nc3ccccc3nc2N2CCCN(C(=O)OCc3ccccc3)CC2)c1 (stereo not given)
9,> 500 µM,COc1cccc(CNC(=O)C(C#N)c2nc3cc(OC)ccc3nc2N2CCCCCC2)c1 (stereo not given)
10,> 500 µM,COc1cccc(CNC(=O)C(C#N)c2nc3ccccc3nc2N2CCCOCC2)c1 (stereo not given)
11,10 µM,COc1cccc(CNC(=O)C(C#N)c2nc3ccccc3nc2N2CCCCCC2)c1 (stereo not given)
12,> 500 µM,COc1cccc(CNC(=O)C(C#N)c2nc3ccccc3nc2N2CCCN(CCO)CC2)c1 (stereo not given)
13,100 µM,COc1cccc(CNC(=O)C(C#N)c2nc3ccc(C#N)cc3nc2N2CCCCCC2)c1 (stereo not given)
14,200 µM,CN(C)CCCOc1cccc(CNC(=O)C(C#N)c2nc3ccccc3nc2N2CCCCCC2)c1 (stereo not given)
15,> 500 µM,COc1cccc(CNC(=O)C(C#N)c2nc3ccccc3nc2N2CCCN(C(C)=O)CC2)c1 (stereo not given)
16,150 µM,N#CC(C(=O)NCc1cccc(F)c1)c1nc2ccccc2nc1N1CCCCCC1 (stereo not given)
17,6 µM,COc1cccc(CNC(=O)C(C#N)c2nc3ccccc3nc2N2CCCCCCC2)c1 (stereo not given)
18,> 500 µM,COc1cccc(CNC(=O)C(C#N)c2nc3ccccc3nc2N2CCCC3CCCCC32)c1 (stereo not given)
19,100 µM,COc1cccc(CCNC(=O)C(C#N)c2nc3ccccc3nc2N2CCCCCC2)c1 (stereo not given)
20,50 µM,COc1ccc(CNC(=O)C(C#N)c2nc3ccccc3nc2N2CCCCCC2)cc1 (stereo not given)
21,400 µM,N#CC(C(=O)NCc1cccc(OCCN2CCOCC2)c1)c1nc2ccccc2nc1N1CCCCCC1 (stereo not given)
22,> 500 µM,COc1cccc(CNC(=O)C(C#N)c2nc3ccccc3nc2N2CCOCC2)c1 (stereo not given)
23,250 µM,COc1ccc(CNC(=O)C(C#N)c2nc3ccccc3nc2N2CCCCCC2)cc1OC (stereo not given)
24,500 µM,COc1cccc(CNC(=O)C(C#N)c2nc3ccc([N+](=O)[O-])cc3nc2N2CCCCCC2)c1 (stereo not given)
